PAFAH1B3 FP inh = blocks human PAF acetylhydrolase 1B catalytic subunit 3; AID 492972; hit rate 0.28% among 340,000; inhibition, % at 3.39 µM; recombinant PAFAH1B3, FP-rhodamine probe, fluorescence polarization; Q15102;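 active = inhibition above the screen-wide average of all tested compounds plus 3 SD, cut at about 25% in these data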;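 note: 0% = enzyme with DMSO only and 100% = wells lacking PAFAH1B3 protein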
Target sequence (Q15102 whole entry, looked up): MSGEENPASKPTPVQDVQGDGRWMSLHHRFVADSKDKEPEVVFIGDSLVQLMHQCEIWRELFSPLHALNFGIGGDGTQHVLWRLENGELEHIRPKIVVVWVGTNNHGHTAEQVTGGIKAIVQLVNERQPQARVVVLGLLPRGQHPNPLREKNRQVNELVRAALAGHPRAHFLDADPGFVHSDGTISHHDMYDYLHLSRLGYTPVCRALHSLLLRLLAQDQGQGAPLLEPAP
ASAP1 inh = blocks human ASAP1-stimulated Arf1 GTP hydrolysis. Q9ULH1. GDP FP detection. inhibition, % at 16.5 µM. hit rate 0.19% among 360,000; in the data active = inhibition above about 25%;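 note: 0% = vehicle with enzyme and substrate and 100% = no enzyme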
PAFAH2 inh = inhibitors of human PAFAH2; Q99487; recombinant PAFAH2, FP-rhodamine activity probe, fluorescence polarization; inhibition, % at 3.39 µM; hit rate 0.99% among 340,000; AID 492956;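 active = inhibition above the mean over all tested compounds plus 3 SD, cut at about 30% in these data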;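 note: inhibitors block probe labeling of enzyme so polarization drops; 0% = enzyme with DMSO and 100% = wells lacking PAFAH2 protein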
pPAFAH inh = pPAFAH (human) enzyme inhibition; Q13093; recombinant pPAFAH, FP-rhodamine probe fluorescence polarization; inhibition, % at 3.39 µM; hit rate 1.5% among 330,000; AID 463082;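 active = inhibition above the mean inhibition across the screen plus 3 SD, cut at about 25% in these data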;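 note: inhibitors block binding of the rhodamine activity-based probe so polarization drops; 0% = enzyme with DMSO and 100% = wells lacking pPAFAH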
Target sequence (Q13093 whole entry, looked up): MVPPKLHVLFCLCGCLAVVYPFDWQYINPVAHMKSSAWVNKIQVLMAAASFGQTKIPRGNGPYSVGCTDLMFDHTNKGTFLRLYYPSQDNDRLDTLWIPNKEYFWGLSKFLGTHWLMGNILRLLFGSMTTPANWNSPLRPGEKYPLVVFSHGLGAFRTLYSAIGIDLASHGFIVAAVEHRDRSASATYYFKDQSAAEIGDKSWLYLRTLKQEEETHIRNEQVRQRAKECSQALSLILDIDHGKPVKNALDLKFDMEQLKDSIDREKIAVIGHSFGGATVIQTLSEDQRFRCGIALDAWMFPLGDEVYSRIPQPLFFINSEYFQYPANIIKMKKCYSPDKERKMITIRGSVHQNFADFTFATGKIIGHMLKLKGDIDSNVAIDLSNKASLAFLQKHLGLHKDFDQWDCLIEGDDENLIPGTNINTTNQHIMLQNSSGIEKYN
PAFAH1B2 inh = PAFAH1B2 (human) inhibition | P68402 | inhibition, % at 3.39 µM | hit rate 1.2% among 340,000 | recombinant PAFAH1B2, FP-rhodamine activity probe, fluorescence polarization | AID 492953;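 active = inhibition above the mean of all tested compounds plus 3 SD, cut at about 24% in these data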;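 note: 0% = enzyme with DMSO and 100% = wells lacking PAFAH1B2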
ARFGAP1 inhibitor = inhibitors of rat ARFGAP1; Q62848; Arfgap1-stimulated ARF1 GTP hydrolysis, GDP FP detection; inhibition, % at 16.5 µM; hit rate 0.26% among 360,000; AID 651572;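 active = inhibition above a per-plate limit, mean inhibition of low control wells plus 3 SD, cut at about 25% in these data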;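 note: 0% = DMSO wells with enzyme and 100% = wells lacking Arfgap1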
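Replicates: Single well per compound | Assay system: Truncated rat Arfgap1 GAP domain | Control set: No-Arfgap1 wells (100%) versus DMSO full-reaction wells (0%) | Times: Enzyme reaction 120 min at 25 °C after 20 min preincubation | Reagent: Human ARF1(Δ1-17)-GTP substrate | Measured by: Tracer-displacement fluorescence polarization with EDTA stop, 620/688 nm | Measure: Percent inhibition of Arfgap1-stimulated GTP hydrolysis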
pPAFAH FP conf = confirmation of human plasma PAF acetylhydrolase (pPAFAH) inhibitors. shares compounds with pPAFAH inh. recombinant pPAFAH, FP-Rh probe fluorescence polarization. inhibition, % at 3.39 µM. hit rate 72% among 2,300. AID 463230;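 active = mean inhibition of the triplicate above the hit cutoff set for the earlier primary screen, cut at about 25% in these data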;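 note: 0% = enzyme with DMSO and 100% = wells lacking pPAFAH enzyme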
* = called active by the depositor; . = no result given. This is a sample that favours compounds with a hit; in the whole collection about 2.7% have one here.

SMILES	PAFAH1B3 FP inh	ASAP1 inh	PAFAH2 inh	pPAFAH inh	PAFAH1B2 inh	ARFGAP1 inhibitor	pPAFAH FP conf
O=C(Nc1ccc(F)c(Cl)c1)c1ccccc1NC(=O)C1CCCCC1C(=O)O (stereo not drawn)	4	2	1	.	3	-1	.
Cc1ccc2c(c1)[C@H]1[C@H](CO2)[C@H](c2ccccc2)[C@]2(C)C(=O)N(C)CC(=O)N12	2	0	0	.	-1	6	.
C[C@H](O)[C@@H]1C(=O)N2CCc3c([nH]c4cccc(-c5ccccc5)c34)[C@@H]2C[C@@H]1N(C)C(=O)Nc1ccccc1	.	2	.	.	.	2	.
C[C@@H]1ON(C)[C@H]2C[C@H]3c4[nH]c5cccc(-c6ccccc6F)c5c4CCN3C(=O)[C@@H]12	.	-5	.	.	.	6	.
Clc1ccc(Oc2cccc(/C=N/n3cnnc3)c2)cc1	6	9	3	12	14	7	.
CC(C)(C)OC(=O)N1C[C@@]23C[C@H](c4cccc(F)c4)[C@@H](C[C@@H]2S1(=O)=O)O3	.	1	.	.	.	-8	.
CC(=O)[C@]1(O)Cc2c(O)c3c(c(O)c2[C@@H](O[C@H]2C[C@H](N)[C@H](O)[C@H](C)O2)C1)C(=O)c1ccccc1C3=O	.	.	.	59*	.	.	69*
CN(C)c1cccc2c(S(=O)(=O)NCC3CCN(C(=O)C(=O)c4cccs4)CC3)cccc12	.	19	.	.	.	5	.
C[C@@H]1CNCCN1c1ccc(N2CCS(=O)(=O)CC2)c(C#N)c1	.	-4	.	.	.	1	.
COc1ccc(C)cc1NC(=O)NNC(=O)c1cc2ccccc2cc1O	34*	13	3	48*	8	-7	52*
CCCCCCCc1nn2c(=O)cc(O)nc2s1	2	-4	-3	47*	9	-4	10
COC(=O)[C@]12C[C@H](CC(=O)NCc3cccc4ccccc34)C(=O)N(Cc3ccccc3)C1=C[C@H](C(C)C)O[C@@H]2C1CC1	.	-8	.	.	.	4	.
Cc1cccc(N=C2NC(=O)/C(=C/C=C/c3ccco3)S2)c1C	9	4	48*	71*	9	0	66*
O=C(COC(=O)/C=C/c1ccc(Cl)c(Cl)c1)NC1CC1	7	-6	17	6	9	-6	.
Oc1ccc2ccccc2c1/C=N/Nc1ccccc1	3	5	5	8	10	0	.
Cc1ccc(N2C(=O)c3ccccc3C2=O)cc1	-1	4	4	-7	7	-5	.
C[C@@H]1C=CCCO[C@]12C(=O)N(Cc1ccc(Br)cc1)c1ccccc12	.	-9	.	.	.	-1	.
C[C@@H]1CN([C@H](C)CO)C(=O)c2cc(NC(=O)Nc3ccccc3)ccc2O[C@@H](C)CCCCO[C@H]1CN(C)S(C)(=O)=O	.	4	.	.	.	1	.
Cc1[nH]c2ccccc2c1/C=N/NC(=O)c1cccc(S(=O)(=O)Nc2cccc(C(F)(F)F)c2)c1	43*	23	12	40*	35*	9	40*
OCCN1CCN(CCCN2c3ccccc3Sc3ccc(Cl)cc32)CC1	-3	1	3	39*	0	5	33*
Cc1cc(NS(=O)(=O)c2ccc(Nc3nc(-c4sc(N)nc4C)cs3)cc2)no1	55*	.	79*	46*	36*	.	42*
CCCn1nc([N+](=O)[O-])c(C(C#N)c2nc3ccccc3s2)c(Cl)c1=O (stereo not drawn)	14	-11	60*	56*	15	-11	51*
O=C(CCSc1ccc(Cl)cc1)N1CCCCCC1	2	8	8	6	66*	9	.
Cc1ccc(-c2csc(NS(=O)(=O)c3cccc(F)c3)n2)o1	9	-3	37*	47*	5	-8	72*
COc1ccc(NS(=O)(=O)c2ccc(C)c(C(=O)NCc3cccnc3)c2)cc1	2	-10	-5	7	-2	-4	.
SMILES	PAFAH1B3 FP inh	ASAP1 inh	PAFAH2 inh	pPAFAH inh	PAFAH1B2 inh	ARFGAP1 inhibitor	pPAFAH FP conf
N#C/C(=C\c1cc(O)c(O)c(O)c1)C(N)=O	15	1	12	42*	8	1	11
O=[N+]([O-])c1ccc(Sc2nc3ccccc3[nH]2)c(Cl)c1	.	1	.	.	.	9	.
CC1Oc2cc3oc4c(O)c(O)ccc4c(=O)c3c(O)c2C1(C)C (stereo not drawn)	8	.	32*	75*	11	.	83*
CC(O)(c1ccc(Cl)cc1)C(c1ccccc1)c1ccccn1 (stereo not drawn)	15	1	11	.	12	4	.
COc1ccc(CNC(=O)COC(=O)C2CC2C)cc1OC (stereo not drawn)	5	0	8	0	3	7	.
NC(=O)c1ncn([C@@H]2O[C@H](C(=O)N[C@H](Cc3ccccc3)C(=O)O)[C@@H](O)[C@H]2O)n1	.	-9	.	.	.	-4	.
Cc1cc(/C=C2\SC(=S)NC2=O)c(C)n1-c1cccc(O)c1	8	2	20	45*	15	22	49*
O/N=C/c1ccccc1Oc1ccc(Cl)cc1	5	-9	-8	0	5	15	.
COc1cc(C(=O)NCCC(=O)NC2CCCCC2)cc(OC)c1OC	0	3	13	47*	2	2	3
O=c1c(O)cccc2cc(O)c(O)c(O)c12	42*	0	87*	94*	35*	-4	88*
Nc1[nH]c(C(=O)c2ccccc2)c(-c2ccccc2Br)c1C(=O)c1cccs1	.	-3	.	.	.	-17	.
CCc1nc(-c2ccccc2)cc(=O)[nH]1	10	-15	4	40*	-1	-7	4
COC(=O)C1=C(C)N(Cc2ccc(C(F)(F)F)cc2)C(=NCc2ccc(C(F)(F)F)cc2)NC1c1ccccc1C(F)(F)F (stereo not drawn)	.	14	.	.	.	0	.
O=[N+]([O-])c1ccccc1Oc1cnc2ccccc2n1	-1	5	2	5	3	4	.
COc1ccc(/C=C2/C(=O)N(c3nc4ccccc4s3)N=C2CSc2ccc(Cl)cc2)cc1	4	5	-8	51*	-7	3	18
CC12CCC(C1)C(C)(C)C2NS(=O)(=O)c1ccc(F)cc1 (stereo not drawn)	5	-11	4	-2	26*	9	.
OCc1ccccc1OCc1ccccc1	.	-20	.	.	.	0	.
CCOC(=O)c1c(NC(=O)/C=C/C(=O)O)sc(C)c1-c1ccc(Cl)cc1	2	6	-3	44*	2	-18	40*
Oc1c(Br)cc(/C=N/NC(=S)NCc2ccco2)cc1Br	-2	5	22	41*	15	1	57*
